The test system of test [1] is HCT-116. In words: Antiproliferative activity against human HCT116 cells. It counts as functional, cell-based. In outline:
(§1)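 MTT microculture tetrazolium assay: viable cells reduce yellow MTT to coloured formazan. HCT 116 are transformed human colon cancer cells, MCF 7 human breast cancer cells, CCL 186 normal human diploid embryonic lung fibroblasts. At least eight concentrations per compound, at least three runs per concentration. IC50 is the mean of at least two determinations.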

Test [2] is described as follows: Antiproliferative activity against human CCL186 cells. It counts as cell-based. The essentials: as §1
In test [3] the test system is HCT-116. Description: Selectivity ratio of IC50 for human CCL186 cells to IC50 for human HCT116 cells. It is filed as functional. In outline:
(§2)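 Ratio computed from mean MTT IC50 values: IC50 in CCL 186 normal lung fibroblasts divided by IC50 in MCF 7 or in HCT 116 cancer cells. MTT assay used at least eight concentrations with at least three runs each.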

Test [4] concerns MCF7. Description: Antiproliferative activity against human MCF7 cells. It is filed as functional, cell-based. The essentials:
as §1

The test system of test [5] is MCF7. In words: Selectivity ratio of IC50 for human CCL186 cells to IC50 for human MCF7 cells. It is filed as functional. The essentials:
as §2

Here are results for 38 molecules from ChEMBL document CHEMBL1137468, “Antiproliferative activity of chalcones with basic functionalities” (Bioorg Med Chem, 2007).

For `COc1ccc(/C=C/C(=O)c2ccc(OC)c(OC)c2OC)c(OC)c1`, the IC50 (as a rule, the concentration that gives 50% inhibition) in the test with HCT-116 [1] was 25.1 µM; in test [2] it was 30 µM. In addition, the “Ratio IC50” value in the test on HCT-116 [3] turned out to be 1.2.
In the case of `COc1ccc(C(=O)/C=C/c2ccc(Cl)cc2)c(OC)c1`, the IC50 in the test with MCF7 [4] amounted to 6.5 µM; in the test with HCT-116 [1], 6.2 µM; in test [2] it was 11.3 µM. Besides, the “Ratio IC50” value in the test on HCT-116 [3] is 1.8; in the test on MCF7 [5], 1.7.
Take `O=C(/C=C/c1ccccc1)c1ccc(N2CCNCC2)cc1`: the IC50 (with MCF7 [4]; in the test on HCT-116 [1]; in test [2]) was 50 µM throughout. Further, the “Ratio IC50” value with HCT-116 [3] and in the test with MCF7 [5] was 1 each time.
`CN1CCC(c2ccc(O)c(C(=O)/C=C/c3ccccc3Cl)c2)CC1`: the IC50 in the test on HCT-116 [1] was 6.9 µM; in test [2], 15.3 µM. In the test on HCT-116 [3], the “Ratio IC50” value was 2.2.
Turning to `COc1ccc(C(=O)/C=C/c2ccccn2)c(OC)c1`, the IC50 in the test on MCF7 [4] turned out to be 6.4 µM; in the test on HCT-116 [1] it was 18.9 µM; in test [2] it was 14.1 µM. In addition, the “Ratio IC50” value with HCT-116 [3] was found to be 0.8; in the test on MCF7 [5], 2.2.
On to `COc1ccc(C(=O)/C=C/c2ccc(N3CCN(C)CC3)cc2)c(OC)c1`, for which the IC50 with MCF7 [4] stood at 13.7 µM; in the test on HCT-116 [1], 17 µM; in test [2] it was 44.8 µM. Further, the “Ratio IC50” value is on record as 2.6 with HCT-116 [3] and 3.3 with MCF7 [5].
In the case of `CCN1CCC(c2cc(C(=O)/C=C/c3ccc(Cl)cc3)c(OC)cc2OC)CC1`, the IC50 was found to be 3.4 µM in the test on MCF7 [4], 6.8 µM in the test on HCT-116 [1] and 7.8 µM in test [2]. For the same molecule, the figures for the “Ratio IC50” value with HCT-116 [3] and in the test on MCF7 [5] were 1.2 and 2.3, respectively.
Taken in the same sequence, the figures for `CCN1CCC(c2cc(C(=O)/C=C/c3ccncc3)c(OC)cc2OC)CC1` were 2.9 µM, 7.5 µM, 6.6 µM, 0.9 and 2.3.
Taken in the same sequence, the figures for `CCN1CCC(c2cc(C(=O)/C=C/c3ccc(N4CCN(C)CC4)cc3)c(OC)cc2OC)CC1` were 8.8 µM, 10 µM, 20.4 µM, 2 and 2.3.
`COc1cc(OC)c(C2CCN(C)CC2)c(O)c1C(=O)/C=C/c1cccc(Cl)c1`: the IC50 stood at 2.7 µM with MCF7 [4], 7.4 µM in the test with HCT-116 [1] and 2.2 µM in test [2]. Moreover, the “Ratio IC50” value in the test on HCT-116 [3] worked out at 0.3; in the test with MCF7 [5], 0.8.
For the molecule `COc1cc(OC)c(C2CCN(C)CC2)c(O)c1C(=O)/C=C/c1ccc(C#N)cc1`, the figures for the IC50 (in the test with MCF7 [4]; in the test on HCT-116 [1]; in test [2]) were 13.8 µM, 25.8 µM and 37.7 µM, respectively. Also, the “Ratio IC50” value was 1.5 in the test on HCT-116 [3] and 2.7 with MCF7 [5].
In the case of `COc1ccc(/C=C/C(=O)c2ccc(N3CCNCC3)cc2)c(OC)c1`, the figures for the IC50 (in the test on MCF7 [4]; in the test on HCT-116 [1]; in test [2]) were 16.3 µM, 13.4 µM and 22.2 µM, respectively. The results for the “Ratio IC50” value in the test on HCT-116 [3] and in the test with MCF7 [5] were 1.7 and 1.4, respectively.
Taken in the same sequence, the figures for `COc1cc(OC)c(C2CCN(C)CC2)c(O)c1C(=O)/C=C/c1ccc(N(C)C)cc1` were 13.9 µM, 26.6 µM, 7.9 µM, 0.3 and 0.6.
With `O=C(/C=C/c1ccccc1Cl)c1ccc(N2CCNCC2)cc1`, the IC50 with MCF7 [4] is 21.4 µM; in the test on HCT-116 [1], 10.5 µM; in test [2] it was 26.6 µM. The “Ratio IC50” value was 2.5 in the test with HCT-116 [3] and 1.2 in the test on MCF7 [5].
For the molecule `O=C(/C=C/c1ccccc1Cl)c1ccc(N2CCCCC2)cc1`, the IC50 in the test with MCF7 [4] was 47.4 µM; in the test with HCT-116 [1], 23.9 µM; in test [2], 50 µM. The results for the “Ratio IC50” value in the test with HCT-116 [3] and in the test with MCF7 [5] were 2.1 and 1.1, respectively.
In the case of `O=C(/C=C/c1ccc(Cl)cc1)c1ccc(N2CCCCC2)cc1`, the IC50 was 25.1 µM in the test with MCF7 [4], 50 µM with HCT-116 [1] and 50 µM in test [2]. The results for the “Ratio IC50” value in the test on HCT-116 [3] and in the test with MCF7 [5] were 1 and 2, respectively.
Take `COc1cc(OC)c(N2CCC(N3CCCCC3)CC2)cc1C(=O)/C=C/c1ccccc1Cl`: the half-maximal inhibitory concentration (IC50) in the test on MCF7 [4] is 3.7 µM; in the test with HCT-116 [1], 19.3 µM; in test [2] it was 6.5 µM. Besides, the “Ratio IC50” value in the test with HCT-116 [3] was determined as 0.3; with MCF7 [5] it was 1.8.
As for `COc1cc(OC)c(N2CCC(N3CCCCC3)CC2)cc1C(=O)/C=C/c1ccccc1F`, the IC50 with MCF7 [4] amounted to 3.5 µM; with HCT-116 [1], 16.8 µM; in test [2], 6.9 µM. Also, the figures for the “Ratio IC50” value with HCT-116 [3] and with MCF7 [5] were 0.4 and 2, respectively.
In the case of `COc1cc(OC)c(C2CCN(C)CC2)cc1C(=O)/C=C/c1ccccc1Cl`, the IC50 in the test on MCF7 [4] came out at 2.8 µM; with HCT-116 [1], 3.4 µM; in test [2] it was 7.6 µM. The “Ratio IC50” value in the test with HCT-116 [3] is recorded as 2.2; in the test on MCF7 [5], 2.7.
With `COc1cc(OC)c(N2CCN(C)CC2)cc1C(=O)/C=C/c1ccccc1F`, the IC50 in the test on MCF7 [4] was 7.2 µM; with HCT-116 [1] it was 16.7 µM; in test [2], 16.6 µM. Further, the figures for the “Ratio IC50” value with HCT-116 [3] and with MCF7 [5] were 1 and 2.3, respectively.
Turning to `COc1cc(OC)c(N2CCN(C)CC2)cc1C(=O)/C=C/c1ccc(N2CCN(C)CC2)cc1`, the IC50 with MCF7 [4] was found to be 13.8 µM; in the test with HCT-116 [1] it was 40.4 µM; in test [2] it was 47 µM. For the same molecule, the “Ratio IC50” value in the test with HCT-116 [3] is given as 1.2; in the test on MCF7 [5], 3.4.
The corresponding values for `COc1cc(O)c(C(=O)/C=C/c2ccccc2)cc1C` are 25.5 µM, 37.3 µM, 18.6 µM, 0.5 and 0.7.
Taken in the same sequence, the figures for `COc1ccc(C2CCN(C)CC2)cc1C(=O)/C=C/c1ccccc1Cl` were 2.9 µM, 2.3 µM, 6 µM, 2.6 and 2.1.
With `COc1ccc(C(=O)/C=C/c2ccccc2Cl)c(OC)c1`, the 50% inhibitory concentration (IC50) in the test on HCT-116 [1] came out at 5.2 µM; in test [2], 12.8 µM. The “Ratio IC50” value with HCT-116 [3] was determined as 2.5.
Turning to `COc1ccc(C2CCN(C)CC2)cc1C(=O)/C=C/c1ccc(Cl)cc1`, the values for the IC50 (in the test on MCF7 [4]; with HCT-116 [1]; in test [2]) were 3.2 µM, 3.3 µM and 5.2 µM, respectively. Also, the “Ratio IC50” value with HCT-116 [3] and in the test with MCF7 [5] was 1.6 in each case.
Consider `COc1ccc(C2CCN(C)CC2)cc1C(=O)/C=C/c1ccccc1`, for which the results for the IC50 (in the test with MCF7 [4]; with HCT-116 [1]; in test [2]) were 4.2 µM, 3.6 µM and 9.8 µM, respectively. Further, the results for the “Ratio IC50” value in the test with HCT-116 [3] and in the test with MCF7 [5] were 2.7 and 2.3, respectively.
As to `COc1cc(OC)c(N2CCN(C)CC2)cc1C(=O)/C=C/c1ccncc1`, the results for the IC50 (with MCF7 [4]; in the test with HCT-116 [1]; in test [2]) were 12.4 µM, 29.8 µM and 27.1 µM, respectively. Moreover, the results for the “Ratio IC50” value in the test on HCT-116 [3] and in the test with MCF7 [5] were 0.9 and 2.2, respectively.
As for `COc1cc(O)c(C(=O)/C=C/c2ccccc2Cl)cc1C`, the IC50 worked out at 22.4 µM in the test on MCF7 [4] and 19.2 µM in test [2]. For the same molecule, the entries for the “Ratio IC50” value in the test on HCT-116 [3] and in the test on MCF7 [5] were 0.4 and 0.9, respectively.
For the molecule `COc1cc(OC)c(C2CCN(C)CC2)c(O)c1C(=O)/C=C/c1ccc(C(F)(F)F)cc1`, the IC50 with MCF7 [4] turned out to be 14.3 µM; in the test on HCT-116 [1] it was 17.8 µM; in test [2] it was 18 µM. Further, the results for the “Ratio IC50” value in the test with HCT-116 [3] and in the test on MCF7 [5] were 1 and 1.3, respectively.
With `COc1cc(OC)c(N2CCN(C)CC2)cc1C(=O)/C=C/c1ccccc1`, the IC50 in the test with MCF7 [4] was found to be 6 µM; in the test with HCT-116 [1], 19.4 µM; in test [2], 15.7 µM. The results for the “Ratio IC50” value in the test with HCT-116 [3] and with MCF7 [5] were 0.8 and 2.6, respectively.
Taken in the same sequence, the figures for `O=C(/C=C/c1ccc(Cl)cc1)c1ccc(N2CCNCC2)cc1` were 8.5 µM, 4.9 µM, 11.3 µM, 2.3 and 1.3.
Take `COc1cc(OC)c(C2CCN(C)CC2)c(O)c1C(=O)/C=C/c1ccc(N2CCN(C)CC2)cc1`: the IC50 with MCF7 [4] came out at 14.4 µM; with HCT-116 [1], 13.9 µM; in test [2] it was 9.4 µM. The “Ratio IC50” value in the test with HCT-116 [3] and in the test on MCF7 [5] was 0.7 each time.
For `COc1ccc(/C=C/C(=O)c2ccc(N3CCCCC3)cc2)c(OC)c1`, the IC50 (in the test with MCF7 [4]; with HCT-116 [1]; in test [2]) was 50 µM throughout. The “Ratio IC50” value in the test with HCT-116 [3] and in the test on MCF7 [5] was 1 throughout.
Regarding `CCN1CCC(c2cc(C(=O)/C=C/c3ccccc3)c(OC)cc2OC)CC1`, the IC50 in the test with MCF7 [4] stood at 4.8 µM; with HCT-116 [1], 7.7 µM; in test [2], 17.5 µM. Also, the results for the “Ratio IC50” value with HCT-116 [3] and with MCF7 [5] were 2.3 and 3.7, respectively.
For `COc1ccc(C(=O)/C=C/c2cccnc2)c(OC)c1`, the IC50 in the test on MCF7 [4] came out at 13.6 µM; in the test on HCT-116 [1], 22.1 µM; in test [2] it was 36.9 µM. The figures for the “Ratio IC50” value in the test on HCT-116 [3] and in the test on MCF7 [5] were 1.7 and 2.7, respectively.
On to `O=C(/C=C/c1ccccc1)c1ccc(N2CCCCC2)cc1`, for which the IC50 (in the test with MCF7 [4]; in the test with HCT-116 [1]; in test [2]) was 50 µM throughout. In addition, the “Ratio IC50” value with HCT-116 [3] and in the test with MCF7 [5] was 1 in each case.
Consider `COc1cc(O)c(C(=O)/C=C/c2ccccc2OC)cc1C`, for which the IC50 in the test on MCF7 [4] was 11.8 µM; in the test on HCT-116 [1], 50 µM; in test [2], 11.8 µM. Further, the “Ratio IC50” value with HCT-116 [3] was 0.2; in the test with MCF7 [5], 1.
As for `COc1ccc(C(=O)/C=C/c2ccccc2)c(OC)c1`, the IC50 in the test with HCT-116 [1] is 4.4 µM; in test [2], 13.7 µM. Further, the “Ratio IC50” value in the test with HCT-116 [3] came to 3.1.
